{"source": "ChEMBL document CHEMBL1154639", "about": "“Application of Huisgen (3+2) cycloaddition reaction: synthesis of 1-(2,3-dihydrobenzofuran-2-yl-methyl [1,2,3]-triazoles and their antitubercular evaluations” (2010)"}
{"tested_on": "Mycobacterium tuberculosis", "test": "Antitubercular activity against Mycobacterium tuberculosis H37Rv after 30 days by agar microdilution method", "type": "functional", "summary_of_the_method": "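M. tuberculosis H37Rv grown on L-J medium, harvested into 0.85% saline with 0.05% Tween-80. Compounds from a 1 mg/mL DMSO stock, two-fold dilutions in Middlebrook 7H10 agar slants with OADC. Slants preincubated 24 h at 37 °C, then streaked with 5 × 10^4 bacilli per tube and held at 37 °C. Growth read at 30 days against drug-free controls; MIC determined.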", "units": {"MIC": "µg/mL"}}
{"molecule": "Cc1ccc(C)c2c1CC(Cn1cc(CO)nn1)O2", "note": "(stereo not given)", "MIC": 12.5}
{"molecule": "CCCCCc1cn(CC2Cc3cc(C#N)ccc3O2)nn1", "note": "(stereo not given)", "MIC": "> 12.5"}
{"molecule": "Cc1ccc(C)c2c1CC(CN=[N+]=[N-])O2", "note": "(stereo not given)", "MIC": "> 12.5"}
{"molecule": "CCCCCCc1cn(CC2Cc3cc(C#N)ccc3O2)nn1", "note": "(stereo not given)", "MIC": "> 12.5"}
{"molecule": "N#Cc1ccc2c(c1)CC(Cn1cc(Cc3ccccc3)nn1)O2", "note": "(stereo not given)", "MIC": "> 12.5"}
{"molecule": "O=Cc1ccc2c(c1)CC(Cn1cc(-c3ccccc3)nn1)O2", "note": "(stereo not given)", "MIC": "> 12.5"}
{"molecule": "CCCCCC(O)c1cn(CC2Cc3cc(C#N)ccc3O2)nn1", "note": "(stereo not given)", "MIC": "> 25"}
{"molecule": "O=Cc1ccc2c(c1)CC(Cn1cc(Cc3ccccc3)nn1)O2", "note": "(stereo not given)", "MIC": "> 12.5"}
{"molecule": "[N-]=[N+]=NCC1Cc2cc(C=O)ccc2O1", "note": "(stereo not given)", "MIC": "> 12.5"}
{"molecule": "CCCCCc1cn(CC2Cc3cc(C=O)ccc3O2)nn1", "note": "(stereo not given)", "MIC": 12.5}
{"molecule": "c1ccc(Cc2cn(CC3Cc4c(ccc5ccccc45)O3)nn2)cc1", "note": "(stereo not given)", "MIC": "> 12.5"}
{"molecule": "CCCCCc1cn(CC2Cc3c(ccc4ccccc34)O2)nn1", "note": "(stereo not given)", "MIC": 12.5}
{"molecule": "CCCCCc1cn(CC2Cc3c(C)ccc(C)c3O2)nn1", "note": "(stereo not given)", "MIC": "> 12.5"}
{"molecule": "OCc1cn(CC2Cc3c(ccc4ccccc34)O2)nn1", "note": "(stereo not given)", "MIC": "> 12.5"}
{"molecule": "Cc1ccc(C)c2c1CC(Cn1cc(Cc3ccccc3)nn1)O2", "note": "(stereo not given)", "MIC": "> 12.5"}
{"molecule": "CCCCCCc1cn(CC2Cc3c(C)ccc(C)c3O2)nn1", "note": "(stereo not given)", "MIC": "> 12.5"}
{"molecule": "N#Cc1ccc2c(c1)CC(CN=[N+]=[N-])O2", "note": "(stereo not given)", "MIC": "> 12.5"}
{"molecule": "c1ccc(-c2cn(CC3Cc4c(ccc5ccccc45)O3)nn2)cc1", "note": "(stereo not given)", "MIC": "> 12.5"}
{"molecule": "Cc1ccc(C)c2c1CC(Cn1cc(-c3ccccc3)nn1)O2", "note": "(stereo not given)", "MIC": "> 12.5"}
{"molecule": "Cc1ccc(C)c2c1CC(Cn1cc(CCO)nn1)O2", "note": "(stereo not given)", "MIC": "> 12.5"}
{"molecule": "N#Cc1ccc2c(c1)CC(Cn1cc(CCO)nn1)O2", "note": "(stereo not given)", "MIC": "> 12.5"}
{"molecule": "[N-]=[N+]=NCC1Cc2c(ccc3ccccc23)O1", "note": "(stereo not given)", "MIC": 3.12}
{"molecule": "CCCCCCc1cn(CC2Cc3cc(C=O)ccc3O2)nn1", "note": "(stereo not given)", "MIC": 6.25}
{"molecule": "OCCc1cn(CC2Cc3c(ccc4ccccc34)O2)nn1", "note": "(stereo not given)", "MIC": "> 12.5"}
{"molecule": "O=Cc1ccc2c(c1)CC(Cn1cc(CO)nn1)O2", "note": "(stereo not given)", "MIC": "> 12.5"}
{"molecule": "N#Cc1ccc2c(c1)CC(Cn1cc(CO)nn1)O2", "note": "(stereo not given)", "MIC": "> 25"}
{"molecule": "N#Cc1ccc2c(c1)CC(Cn1cc(-c3ccccc3)nn1)O2", "note": "(stereo not given)", "MIC": "> 12.5"}
{"molecule": "CCCCCC(O)c1cn(CC2Cc3c(C)ccc(C)c3O2)nn1", "note": "(stereo not given)", "MIC": "> 12.5"}
{"molecule": "CC[C@@H](CO)NCCN[C@@H](CC)CO", "note": "[ETHAMBUTOL]", "MIC": 3.25}
{"molecule": "NNC(=O)c1ccncc1", "note": "[ISONIAZID]", "MIC": 0.75}
